Screening results deposited in PubChem BioAssay by Johns Hopkins Ion Channel Center.
hERG protect = shields human hERG channel from block by proarrhythmic agents; Q12809; CHO-hERG, FluxOR thallium flux, dofetilide IC70 present; activation (rescue from dofetilide block), less the hit threshold, % at 10 µM; 310,000 tested, 0.51% active; AID 1511;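 active = activation above the mean of controls blocked by dofetilide plus 5 SD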;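 note: thallium influx through hERG after potassium depolarization seen as dye fluorescence rise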
Kir21 inh = blocks the mouse Kir2.1 inward-rectifier potassium channel; P35561; HEK293-Kir2.1, FluxOR thallium flux fluorescence; hits give low values; B-score at 10 µM; 310,000 tested, 0.85% active; AID 1672;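 active = fluorescence ratio B-score at or below minus 3 SD of library scores, with starting-brightness B-score within 2 SD, cut at about -4.2 in these data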;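 note: channel flux triggered by added potassium and thallium sulfate stimulus; B-score of peak minus minimum fluorescence over baseline after thallium stimulus; more negative B-score means stronger Kir2.1 block with less thallium influx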
KCNQ1 block = blocks the human KCNQ1 potassium channel; P51787; CHO-K1 KCNQ1, FluxOR thallium flux fluorescence; hits give high values; B-score at 10 µM; 310,000 tested, 1.3% active;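 active = compounds whose thallium flux B-score, printed positive for inhibition, exceeds three library SD while starting fluorescence stays within three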;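 note: channel opened by potassium depolarization with thallium stimulus after 20 min compound exposure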
KCNK9 block = human KCNK9 channel inhibition; AID 488922; 310,000 tested, 1.2% active; B-score at 10 µM; HEK293 KCNK9, FluxOR thallium flux fluorescence; hits give low values; Q9NPC2;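 active = ratio B-score over 3 SD below the library mean, with starting fluorescence within 5 SD of its mean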;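 note: negative B-score means less thallium flux so channel inhibition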
KCNK3 inh = human KCNK3 channel inhibition, primary screen | CHO-KCNK3 thallium flux, FluxOR fluorescence; hits give low values | B-score at 10 µM | 340,000 tested, 0.84% active;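 active = B-score under library mean minus 4 SD, starting fluorescence ratio at most library mean plus 5 SD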;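 note: more negative B-score means stronger inhibition of thallium flux through KCNK3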
Target sequence (O14649 whole entry, looked up): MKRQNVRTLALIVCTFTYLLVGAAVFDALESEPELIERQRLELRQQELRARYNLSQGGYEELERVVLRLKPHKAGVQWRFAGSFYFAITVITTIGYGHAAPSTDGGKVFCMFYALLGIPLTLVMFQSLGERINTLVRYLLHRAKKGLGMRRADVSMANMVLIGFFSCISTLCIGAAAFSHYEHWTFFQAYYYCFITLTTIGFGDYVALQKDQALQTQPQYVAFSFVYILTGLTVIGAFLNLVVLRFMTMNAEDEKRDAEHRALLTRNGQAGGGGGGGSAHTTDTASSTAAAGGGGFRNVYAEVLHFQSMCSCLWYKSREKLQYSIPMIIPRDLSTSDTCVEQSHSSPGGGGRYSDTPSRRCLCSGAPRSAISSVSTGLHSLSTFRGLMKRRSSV
KCNQ1 pot = potentiators or activators of human KCNQ1 potassium channel. P51787. CHO-K1 KCNQ1, thallium flux FluxOR fluorescence; hits give high values. B-score at 10 µM. 310,000 tested, 0.35% active. AID 2648;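 active = fluorescence ratio B-score, a plate-corrected score, at least three library SD, with initial intensity B-score within 5 SD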
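assay system = CHO-K1 cells stably expressing KCNQ1 | medium = assay buffer, equal DMSO in all wells | timing = 37 °C overnight plating, 90-min dark dye load, 20-min compound pretreatment | measured by = kinetic FluxOR thallium fluorescence, 10-s 1-Hz baseline, 110-s post-stimulus read | measure = fluorescence change relative to baseline, converted to B score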
* hit, by the source's call; i = inactive; nt = not tested or not shown. Only some compounds are listed: those with a hit (about 3.7% of all), similar ones and a draw of the others.

SMILES | hERG protect | Kir21 inh | KCNQ1 block | KCNK9 block | KCNK3 inh | KCNQ1 pot
COc1ccc(CC(=O)NC(C)c2nnc(SCC(=O)c3ccc(OC)cc3)n2C)cc1 (stereo unspecified) | -12.7 | 0.43 | i | i | i | i
Cc1cc(/C=N/Nc2ccc([N+](=O)[O-])cn2)c(C)n1-c1ccccc1 | -2.6 | 0.06 | i | i | i | i
CCCCC1(Cc2ccc([N+](=O)[O-])cc2)C(=O)N(c2ccccc2)N(c2ccccc2)C1=O | -7.0 | 0 | 8* | i | i | i
CSc1ccccc1NC(=O)c1noc(C)c1[N+](=O)[O-] | -9.7 | 0.39 | i | i | i | i
COc1ccccc1/C=C(/C(=O)OCC(=O)Nc1ccccc1C)c1ccccc1 | -7.6 | -1.59 | 8* | -7.02* | i | i
COc1cc(OC)cc(C(=O)N[C@H](C(=O)OCC(=O)Nc2sccc2C#N)C(C)C)c1 | -6.7 | 0.02 | i | i | i | i
CCc1ccc(CN(C)C(=O)c2cc(COc3ccc(-n4cncn4)cc3)on2)cc1 | -2.4 | -0.03 | i | i | i | i
O=C1NC2(CCCCC2)C(=O)N1CC(=O)N(Cc1ccccc1)c1ccccc1 | -14.2 | -0.05 | i | i | i | i
Cc1nn(CC2CC2)c(=O)n1-c1ccc(F)cc1 | -0.2 | 0.51 | i | i | i | 10*
CCC(c1nnnn1C(C)(C)C)N(Cc1cccs1)Cc1cc2cc(C)c(C)cc2n2nnnc12 (stereo unspecified) | -1.6 | -0.61 | i | -14.2* | nt | i
O=C(NCCC(c1ccccc1)c1ccco1)c1cccs1 (stereo unspecified) | -12.5 | -0.32 | i | i | i | i
N#C/C(=C\c1cccnc1)C(=O)Nc1cccc(Cl)c1 | 8.5* | -2.46 | i | i | i | i
CSc1ccc(C2NN=C(c3ccccc3)S2)cc1 (stereo unspecified) | 15.3* | -0.19 | i | i | i | i
Cc1ccc(COC(=O)c2cccc(S(=O)(=O)N3CCCCC3)c2)cc1 | nt | nt | nt | nt | -11* | nt
CC1(c2ccccc2)NC(=O)N(CC(=O)Nc2ccc3c(c2)OCO3)C1=O (stereo unspecified) | -10.0 | 0.21 | i | i | i | i
CC(CCc1ccccc1)NC(=S)NC(=O)c1ccco1 (stereo unspecified) | 24.6* | 0.27 | i | i | i | 24*
COc1ccc(C(=O)NNS(=O)(=O)c2ccccc2)cc1OC | -2.8 | -1.24 | i | i | i | i
CC(=O)c1ccc(S(=O)(=O)N2CCCc3ccccc32)cc1 | -3.0 | -3.14 | i | i | i | i
Cc1ccc(S(=O)(=O)N2CCN(c3ncnc4sccc34)CC2)cc1C | nt | nt | nt | nt | i | nt
O=C(C1CCOCC1)N1CCCC(N2CCN(c3cccc(C(F)(F)F)c3)CC2)C1 (stereo unspecified) | -5.6 | -1.02 | i | i | i | i
O=C(C1CCCN1S(=O)(=O)c1ccc(Cl)cc1)N1CCCCC1 (stereo unspecified) | -4.1 | 1.29 | i | i | i | i
O=C(COCC(=O)Nc1cccc(C(F)(F)F)c1)Nc1cccc(C(F)(F)F)c1 | -12.5 | 0.31 | i | i | i | i
Cc1cc(Br)ccc1NC(=O)CN(C)C(=O)CN1C(=O)NC(C)(C2CC2)C1=O (stereo unspecified) | nt | nt | nt | nt | i | nt
Cc1ccc(-c2nc3cccnc3o2)cc1NC(=O)COc1ccc(C(C)(C)C)cc1 | -5.5 | 0 | 9* | i | i | i
S=C(NCc1ccccc1)N1CCn2cccc2C1c1cccnc1 (stereo unspecified) | -6.9 | 3.07 | i | i | i | i
SMILES | hERG protect | Kir21 inh | KCNQ1 block | KCNK9 block | KCNK3 inh | KCNQ1 pot
CCOC(=O)N1CCN(C(=O)COC(=O)c2ccc(Cl)nc2)CC1 | nt | nt | nt | nt | i | nt
CCN(CC(=O)Nc1ccc(OC)cc1)CC(=O)Nc1ccc(Cl)cc1F | 7.3* | 0.11 | i | i | i | i
Cc1cc(/C=C\c2ccc3cc(N(C)C)ccc3[n+]2C)c(C)n1-c1ccccc1 | nt | nt | nt | nt | -10.8* | nt
COc1ccc(C2=NN(c3ccc(C=O)cc3)C(c3ccccc3)C2)cc1 (stereo unspecified) | -3.7 | -0.05 | 6* | i | nt | i
O=[N+]([O-])c1ccc(CSc2ccc(S(=O)(=O)N3CCCCCC3)cn2)cc1 | nt | nt | nt | nt | i | nt
COc1cc(C(=O)Nc2cccc(S(=O)(=O)N3CCCC3)c2)cc(OC)c1C | -12.4 | -0.93 | i | -7.72* | i | i
Cc1ccc(Nc2ncc3c(=O)[nH][nH]c(=O)c3n2)cc1 | nt | nt | nt | nt | i | nt
CC1CCC(C(C)C)C(OC(=O)C[n+]2cccc(C(N)=O)c2)C1 (stereo unspecified) | -5.6 | 1.93 | i | i | i | i
CCNC(=O)COC(=O)c1cc(S(=O)(=O)N2CCCc3ccccc32)ccc1Cl | -7.8 | -4.39* | i | i | i | i
CC(=O)Nc1ccc(SCC(=O)c2cc(C)n(Cc3cccs3)c2C)cc1 | -3.9 | 1.28 | i | i | i | i
COc1ccc(C(CC(=O)c2ccccc2)CC(=O)c2ccccc2)cc1 | -2.8 | 0.01 | i | -7.15* | i | i
CCN(CC)S(=O)(=O)c1ccc2[nH]c(=O)cc(C(=O)Nc3cccc(C(C)=O)c3)c2c1 | 22.4* | -0.05 | i | i | i | i
COC(=O)CNC(c1ccccc1)c1cc(Br)ccc1NS(=O)(=O)c1ccc(C)cc1 (stereo unspecified) | -13.4 | 1.27 | i | -7.43* | i | i
CCOC(=O)c1c(NS(C)(=O)=O)sc2c1CCC(C)C2 (stereo unspecified) | 1.1 | -0.25 | i | i | i | 8*
CNC(=O)c1ccccc1Nc1ccc(SC(F)F)cc1 | -12.0 | 1 | 6* | i | i | i
CCOC(=O)/C=C1/SCC(=O)N1CC(=O)Nc1cccc(F)c1 | nt | nt | nt | nt | i | nt
Cc1ccc(NC(=O)CCCc2ccccc2)nc1 | -16.4 | 0.83 | 6* | i | i | i
O=C(CSc1ccc(Cl)cc1)NNC(=O)c1ccncc1 | nt | nt | nt | nt | i | nt
COc1ccc(-c2cc(C(=O)OCC(=O)NC(C)C)c3ccccc3n2)cc1 | -5.1 | -4.36* | i | i | i | i
COc1ccc(NC(=S)N(CCc2c(C)[nH]c3ccc(C)cc23)Cc2ccco2)cc1 | -17.3 | -0.05 | i | i | i | i
CC(C)c1cc(C(=O)OCC(=O)N2CCN(C(=O)c3ccco3)CC2)c(O)c(C(C)C)c1 | -15.3 | -1.38 | i | i | i | i
COc1ccc(/C=C2/C(=O)N(c3ccccc3)N=C2C)cc1 | 0.2 | 2.43 | i | i | i | i
CCn1nc(C(=O)NCc2nnc3ccccn23)c2ccccc2c1=O | nt | nt | nt | nt | i | nt
CC(C)c1ccccc1NC(=O)CNC(C)c1ccc(F)cc1 (stereo unspecified) | -12.3 | -5.51* | i | i | i | i
COc1ccc(CNC(=O)Cc2ccc(NC(=O)C3=C(C)OCCS3)cc2)cc1 | -8.9 | -0.03 | i | i | i | i
c1coc(CSSCc2ccco2)c1 | nt | nt | nt | nt | i | nt
Cn1c(N)c(C(=O)COc2ccc(C#N)cc2)c(=O)n(C)c1=O | -9.1 | 0.01 | i | i | i | i
